ChEMBL document CHEMBL3822380, “Simple avarone mimetics as selective agents against multidrug resistant cancer cells” (Eur J Med Chem, 2016)
Converted amounts (≈) assume the structure as drawn. Blank lines part the entries; values can stand above or below the compound they belong to. The source made the active and inactive calls.

How the values were obtained:
[1] = tested on: HaCaT; assay: Induction of apoptosis in human HaCaT cells assessed as late apoptotic/necrotic cells at 25 uM after 72 hrs by annexin-V/propidium iodide staining-based flow cytometric analysis (reference value: 0.2%); assay type: cell-based
[2] = tested on: NCI-H460; assay: Induction of apoptosis in multidrug resistant human NCI-H460 cells assessed as live cells at 25 uM after 72 hrs by annexin-V/propidium iodide staining-based flow cytometric analysis (reference value: 96.4%); assay type: functional
[3] = tested on: NCI-H460; assay: Cytotoxicity against human NCI-H460 cells after 72 hrs by MTT assay; assay type: functional, cell-based; conditions: NCI-H460, 72 h
Method in brief: (§1)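 Seeding in 96-well plates at 1000 (NCI-H460), 2000 (NCI-H460/R) or 4000 (HaCaT) cells/well, treated after 24 h for 72 h. MTT at 0.4 mg/mL final, 4 h at 37 °C. Formazan dissolved in DMSO, absorbance read at 540 nm. Inhibition % = (1 − A treated/A untreated)×100. IC30 and IC50 obtained by linear regression.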

[4] = tested on: NCI-H460; assay: Induction of apoptosis in multidrug resistant human NCI-H460 cells assessed as late apoptotic/necrotic cells at 25 uM after 72 hrs by annexin-V/propidium iodide staining-based flow cytometric analysis (reference value: 1%); assay type: functional
[5] = tested on: NCI-H460; assay: Induction of apoptosis in human NCI-H460 cells assessed as early apoptotic cells at 25 uM after 72 hrs by annexin-V/propidium iodide staining-based flow cytometric analysis (reference value: 0.3%); assay type: functional
[6] = tested on: NCI-H460; assay: Induction of apoptosis in human NCI-H460 cells assessed as live cells at 25 uM after 72 hrs by annexin-V/propidium iodide staining-based flow cytometric analysis (reference value: 98.3%); assay type: functional
[7] = tested on: NCI-H460; assay: Induction of apoptosis in multidrug resistant human NCI-H460 cells assessed as dead cells at 25 uM after 72 hrs by annexin-V/propidium iodide staining-based flow cytometric analysis (reference value: 1.5%); assay type: functional
[8] = tested on: HaCaT; assay: Cytotoxicity against human HaCaT cells after 72 hrs by MTT assay; assay type: cell-based; conditions: for IC50: Homo sapiens, HaCaT; for IC30: human, hacat; method in brief: as §1
[9] = tested on: NCI-H460; assay: Induction of superoxide anion generation in multidrug resistant human NCI-H460 cells at 25 uM after 72 hrs by DHE staining-based flow cytometric analysis relative to control; assay type: functional, cell-based
Method in brief: (§2)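 Seeded as for cell death (50,000 or 100,000 cells/well), treated 72 h at 25 µM, with CDDP 5 µM as control. Adherent cells trypsinized and loaded with 1 µM DHE for 30 min at 37 °C in the dark, then washed twice in PBS. Flow cytometry at ex 488/em 585 nm (FL2-H). Mean fluorescence intensity corrected for autofluorescence and compared with untreated control.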

[10] = tested on: NCI-H460; assay: Induction of superoxide anion generation in human NCI-H460 cells at 25 uM after 72 hrs by DHE staining-based flow cytometric analysis relative to control; assay type: functional, cell-based; method in brief: as §2
[11] = tested on: NCI-H460; assay: Induction of apoptosis in human NCI-H460 cells assessed as dead cells at 25 uM after 72 hrs by annexin-V/propidium iodide staining-based flow cytometric analysis (reference value: 1.2%); assay type: functional
[12] = tested on: HaCaT; assay: Induction of superoxide anion generation in human HaCaT cells at 25 uM after 72 hrs by DHE staining-based flow cytometric analysis relative to control; assay type: cell-based; method in brief: as §2
[13] = tested on: NCI-H460; assay: Induction of apoptosis in multidrug resistant human NCI-H460 cells assessed as early apoptotic cells at 25 uM after 72 hrs by annexin-V/propidium iodide staining-based flow cytometric analysis (reference value: 1.1%); assay type: functional
[14] = tested on: HaCaT; assay: Induction of apoptosis in human HaCaT cells assessed as dead cells at 25 uM after 72 hrs by annexin-V/propidium iodide staining-based flow cytometric analysis (reference value: 2.8%); assay type: cell-based
[15] = tested on: NCI-H460; assay: Cytotoxicity against multidrug resistant human NCI-H460 cells after 72 hrs by MTT assay; assay type: functional, cell-based; conditions: NCI-H460, 72 h; method in brief: as §1
[16] = tested on: HaCaT; assay: Induction of apoptosis in human HaCaT cells assessed as early apoptotic cells at 25 uM after 72 hrs by annexin-V/propidium iodide staining-based flow cytometric analysis (reference value: 0.2%); assay type: cell-based
[17] = tested on: NCI-H460; assay: Induction of apoptosis in human NCI-H460 cells assessed as late apoptotic/necrotic cells at 25 uM after 72 hrs by annexin-V/propidium iodide staining-based flow cytometric analysis (reference value: 0.2%); assay type: functional
[18] = Induction of apoptosis in human HaCaT cells assessed as live cells at 25 uM after 72 hrs by annexin-V/propidium iodide staining-based flow cytometric analysis (reference value: 96.8%); assay type: cell-based; conditions: read-out: Activity
[19] = tested on: Staphylococcus aureus; assay: Antibacterial activity against Staphylococcus aureus ATCC 6538 by broth microdilution method; assay type: functional
Method in brief: (§3)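 Broth microdilution per NCCLS. Compounds dissolved in DMSO as 10 mg/mL stock, diluted in Mueller Hinton broth (bacteria) or Sabouraud dextrose broth (fungi). Amikacin served as the positive control for bacteria and nystatin for fungi.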

[20] = tested on: Proteus hauseri; assay: Antibacterial activity against Proteus hauseri ATCC 13315 by broth microdilution method; assay type: functional; method in brief: as §3
[21] = Selectivity ratio of IC30/IC50 for human HaCaT cells to IC30/IC50 for multidrug resistant human NCI-H460 cells; assay type: ADME, cell-based; conditions: HaCaT cells versus multidrug resistant NCI-H460 cells
Method in brief: (§4)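 Fold threshold of 1.5 used to call selectivity to cancer cells, resistance, or selectivity to MDR cells.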

[22] = tested on: Micrococcus luteus; assay: Antibacterial activity against Micrococcus luteus ATCC 4698 by broth microdilution method; assay type: functional; conditions: NCTC 2665; method in brief: as §3
[23] = tested on: Escherichia coli; assay: Antibacterial activity against Escherichia coli ATCC 25922 by broth microdilution method; assay type: functional; method in brief: as §3
[24] = tested on: Clostridium sporogenes; assay: Antibacterial activity against Clostridium sporogenes ATCC 19404 by broth microdilution method; assay type: functional; method in brief: as §3
[25] = tested on: NCI-H460; assay: Selectivity ratio of IC30/IC50 for human NCI-H460 cells to IC30/IC50 for multidrug resistant human NCI-H460 cells; assay type: functional; method in brief: as §4
[26] = tested on: Salmonella enteritidis; assay: Antibacterial activity against Salmonella enterica subsp. enterica serovar Enteritidis ATCC 13076 by broth microdilution method; assay type: functional; method in brief: as §3
[27] = Selectivity ratio of IC30/IC50 for human HaCaT cells to IC30/IC50 for human NCI-H460 cells; assay type: ADME, cell-based; conditions: HaCaT cells versus NCI-H460 cells; method in brief: as §4
[28] = tested on: Kocuria rhizophila; assay: Antibacterial activity against Kocuria rhizophila ATCC 9341 by broth microdilution method; assay type: functional; conditions: DC2201; method in brief: as §3
[29] = tested on: Bacillus spizizenii; assay: Antibacterial activity against Bacillus subtilis ATCC 6633 by broth microdilution method; assay type: functional; method in brief: as §3
[30] = tested on: Pseudomonas aeruginosa; assay: Antibacterial activity against Pseudomonas aeruginosa ATCC 9027 by broth microdilution method; assay type: functional; method in brief: as §3
[31] = tested on: Micrococcus luteus; assay: Antibacterial activity against Micrococcus luteus ATCC 10240 by broth microdilution method; assay type: functional; method in brief: as §3
[32] = tested on: NCI-H460; assay: Induction of mitochondrial membrane potential depolarization in human NCI-H460 cells at 25 uM after 15 mins by JC1-staining-based flow cytometric analysis; assay type: functional, cell-based
Method in brief: (§5)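 Cells treated with 25 µM compound, with CDDP 5 µM as control. Stained with JC-1 for 15 min at 37 °C in a CO2 incubator, washed twice in assay buffer and resuspended in PBS. Flow cytometry read red aggregate (FL2-H) versus green monomer (FL1-H) fluorescence. Live cells were also imaged by fluorescence microscopy.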

[33] = tested on: HaCaT; assay: Induction of mitochondrial membrane potential depolarization in human HaCaT cells at 25 uM after 15 mins by JC1-staining-based flow cytometric analysis; assay type: cell-based; conditions: 0.25 h; method in brief: as §5
[34] = tested on: Aspergillus brasiliensis; assay: Antifungal activity against Aspergillus brasiliensis ATCC 16404 by broth microdilution method; assay type: functional; method in brief: as §3
[35] = tested on: Saccharomyces cerevisiae; assay: Antifungal activity against Saccharomyces cerevisiae ATCC 9763 by broth microdilution method; assay type: functional; method in brief: as §3
[36] = tested on: NCI-H460; assay: Induction of mitochondrial membrane potential depolarization in multidrug resistant human NCI-H460 cells at 25 uM after 15 mins by JC1-staining-based flow cytometric analysis; assay type: functional, cell-based; method in brief: as §5
[37] = tested on: Candida albicans; assay: Antifungal activity against Candida albicans ATCC 10231 by broth microdilution method; assay type: functional; method in brief: as §3

SMILES: CCCCCCCCNC1=CC(=O)C=C(C[C@]2(C)[C@@H](C)CC[C@]3(C)C(C)=CCC[C@@H]23)C1=O
- Activity [1]: 0.6%
- Activity [2]: 92.6%
- IC30 [3]: 21 µM
- IC50 [3]: 38 µM
- Activity [4]: 0.1%
- Activity [5]: 0.1%
- Activity [6]: 95.7%
- Activity [7]: 7.3%
- IC50 [8]: 17 µM
- IC30 [8]: 13 µM
- Activity [9]: Active
- Activity [10]: inactive
- Activity [11]: 3.9%
- Activity [12]: Toxic
- Activity [13]: 0%
- Activity [14]: 13.8%
- IC30 [15]: 13 µM
- IC50 [15]: 35 µM
- Activity [16]: 0.3%
- Activity [17]: 0.3%
- viability at 72 h, 25 µM [18]: 85.3%

- MIC [19]: 72 µM (≈ 19.4 µg/mL)
- MIC [20]: 2320 µM (≈ 626 µg/mL)
- MIC [22]: 2320 µM (≈ 626 µg/mL)
- MIC [23]: 36 µM (≈ 9.7 µg/mL)
- MIC [24]: 2320 µM (≈ 626 µg/mL)
- MIC [26]: 4650 µM (≈ 1250 µg/mL)
- MIC [28]: 4650 µM (≈ 1250 µg/mL)
- MIC [29]: 4650 µM (≈ 1250 µg/mL)
- MIC [30]: 4650 µM (≈ 1250 µg/mL)
- MIC [31]: 18 µM (≈ 4.85 µg/mL)
SMILES: CC(C)(C)C1=CC(=O)C(NCc2ccccc2)=CC1=O
- IC30 [3]: 13 µM
- IC50 [3]: 19 µM
- selectivity ratio [21]: ≤ 1.5
- selectivity ratio [25]: <=1.5
- selectivity ratio [27]: ≤ 1.5
- IC50 [8]: 28 µM
- IC30 [8]: 12 µM
- IC30 [15]: 5 µM
- IC50 [15]: 15 µM

SMILES: CC1=CCC[C@H]2[C@](C)(CC3=CC(=O)C(NCCc4ccccc4)=CC3=O)[C@@H](C)CC[C@]12C
- Activity [1]: 1%
- Activity [2]: 94.9%
- IC30 [3]: 75 µM
- IC50 [3]: > 100 µM
- Activity [4]: 0.6%
- selectivity ratio [21]: ≤ 1.5
- Activity [5]: 0.3%
- selectivity ratio [25]: <=1.5
- selectivity ratio [27]: ≤ 1.5
- Activity [6]: 92%
- Activity [7]: 4.1%
- IC50 [8]: > 100 µM
- IC30 [8]: 76 µM
- Activity [9]: inactive
- Activity [11]: 7.2%
- Activity [13]: 0.4%
- Activity [14]: 9.2%
- IC30 [15]: 10 µM
- IC50 [15]: 91 µM
- Activity [16]: 0.3%
- Activity [17]: 0.5%
- viability at 72 h, 25 µM [18]: 89.5%

SMILES: CCCCCCCCNC1=CC(=O)C=C(C(C)(C)C)C1=O
- Activity [32]: Active
- Activity [1]: 2.6%
- Activity [2]: 61.4%
- Activity [33]: Non-toxic
- IC30 [3]: 5 µM
- IC50 [3]: 20 µM
- Activity [4]: 2.1%
- selectivity ratio [21]: ≤ 1.5
- Activity [5]: 0.2%
- selectivity ratio [27]: ≤ 1.5
- Activity [6]: 54.9%
- Activity [7]: 36.4%
- IC50 [8]: 30 µM
- IC30 [8]: 18 µM
- MIC [34]: 2150 µM (≈ 626 µg/mL)
- Activity [9]: Active
- Activity [10]: inactive
- Activity [11]: 42%
- Activity [12]: Non-toxic
- Activity [13]: 0.1%
- Activity [14]: 19.8%
- MIC [35]: 539 µM (≈ 157 µg/mL)
- IC30 [15]: 8 µM
- IC50 [15]: 21 µM
- Activity [16]: 0.6%
- Activity [36]: Active
- MIC [37]: 67 µM (≈ 19.5 µg/mL)
- Activity [17]: 2.9%
- viability at 72 h, 25 µM [18]: 77%
